Laboratory results as given in ChEMBL document CHEMBL4680098, “Next-Generation Reduction Sensitive Lipid Conjugates of Tenofovir: Antiviral Activity and Mechanism of Release” (J Med Chem, 2016).
Counter-ions that a name gives are not always drawn.

Key:
[1] = Retention time in PBS buffer at pH 7.4 using compound 6 by LC-MS analysis; assay type: physicochemical
[2] = system: Human immunodeficiency virus 1; assay: Antiviral activity against HIV1 infected in human PBMC assessed as reduction in viral replication incubated for 7 days by radioactive incorporation polymerization assay based reverse transcriptase activity detection method; assay type: functional, organism-based; details: Human immunodeficiency virus 1, PBMC, 168 h
Summary of the method: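 Fresh donor PBMCs (HIV/HBV negative) were isolated on Ficoll-Hypaque and stimulated 48-72 hr with PHA-P. They were then kept in RPMI 1640 with 15% FBS and IL-2, and used 72 hr after stimulation at 1×10^6 cells/ml. Compounds were tested up to 100 μM in five serial logarithmic dilutions. Infection used 50-150 TCID₅₀ per well (MOI ~0.002), in triplicate, with supernatant RT activity read at day 7.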

[3] = Cytotoxicity in uninfected human PBMC assessed as reduction in cell viability by XTT assay; assay type: tissue-based
Summary of the method: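 Fresh HIV/HBV-negative human PBMCs isolated by Ficoll-Hypaque and stimulated 48-72 h with 2 µg/mL PHA-P, then kept in RPMI 1640 with 15% FBS and IL-2. Plates were set up as for the anti-HIV assay but without virus, with compound up to 100 μM in log dilutions, for 7 days. Viability read by XTT at 450/650 nm, in triplicate.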

[4] = Stability in pH 2.0 buffer assessed as compound decomposition measured up to 350 mins at 37 degC by LC-MS analysis; assay type: physicochemical; details: pH 2, 350 min
[5] = Stability in pH 9.2 buffer assessed as compound decomposition measured up to 350 mins at 37 degC by LC-MS analysis; assay type: physicochemical; details: pH 9.2, 350 min
[6] = Stability in pH 11.56 buffer assessed as compound decomposition measured up to 350 mins at 37 degC by LC-MS analysis; assay type: physicochemical; details: pH 11.56, 350 min
Hepatitis B virus = assay: Antiviral activity against HBV infected in human HepG2 assessed as reduction in viral replication incubated for 6 days by real time Q-PCR analysis; assay type: functional, organism-based; details: HepG2, 144 h
Summary of the method: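 Cells seeded at 1x10⁴/well, held 24 h at 37°C in 5% CO₂. Six ten-fold serial compound dilutions in RPMI1640 with 10% FBS were added in triplicate; medium-only wells served as virus controls. Cultured 6 days; medium with compound renewed on day 3. Day-6 supernatant diluted in buffer containing 40 μg/ml sheared salmon sperm DNA, boiled 15 min, then qPCR; HBV DNA copies interpolated from standard curve.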

HepG2 = assay: (§1) Cytotoxicity in uninfected human hepG2 assessed as reduction in cell viability by XTT assay; assay type: cell-based; details: hepg2
Summary of the method: (§2)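 Uninfected cells were plated and treated as in the anti-HBV plate: six ten-fold compound dilutions, 6 days at 37°C in 5% CO₂, medium renewed day 3. The monolayer was stained with XTT on day 6 and read at 450/650 nm, in triplicate.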

[7] = Therapeutic index, ratio of CC50 for uninfected human PBMC to EC50 for HIV1 infected in human PBMC; assay type: toxicity; details: PBMC (uninfected for CC50, HIV-1 infected for EC50)
[8] = as §1; assay type: cell-based; details: uninfected HepG2 cells; summary of the method: as §2
[9] = Therapeutic index, ratio of CC50 for uninfected human HepG2 cells to EC50 for HBV infected in human HepG2 cells; assay type: toxicity, cell-based
[10] = Aqueous solubility of compound; assay type: physicochemical; details: buffer
[11] = Stability in glycine/HCl buffer at pH 2.0 assessed as compound decomposition by LC-MS analysis; assay type: physicochemical
Summary of the method: (§3)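 Freshly prepared buffer (3.0 ml) was equilibrated at 37.4 ± 0.2 °C with DTT at ~0.1 M and stirred 10 min. Compound stock in water/MeOH was then added. Aliquots were taken from 0 min to 24 h, with shorter intervals where needed, diluted to 1025 µL with H₂O/MeOH/HCOOH (75:25:0.1) and analysed by LC-MS.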

[12] = Stability in PBS buffer at pH 7.4 assessed as compound decomposition by LC-MS analysis; assay type: physicochemical; summary of the method: as §3
[13] = Stability in aqueous carbonate/bicarbonate buffer at pH 9.19 assessed as compound decomposition by LC-MS analysis; assay type: physicochemical; summary of the method: as §3
[14] = Stability in aqueous carbonate/bicarbonate buffer at pH 10.16 assessed as compound decomposition measured within 8 mins by LC-MS analysis; assay type: physicochemical; details: read-out: Drug degradation; summary of the method: as §3

Row | Structure (SMILES) | EC50 [2] | CC50 ([3]; pbmc) | EC50 (Hepatitis B virus) | CC50 (HepG2) | selectivity ratio [7] | selectivity ratio [9] | further results
1 | C[C@H](Cn1cnc2c(N)ncnc21)OCP(=O)(O)O [TENOFOVIR ANHYDROUS] | 0.32 µM | > 100 µM |  |  |  |  | Retention_time [1]: 0.66 min
2 | C[C@H](Cn1cnc2c(N)ncnc21)OCP(=O)(O)OCCCCS |  | > 100 µM | > 100 µM | > 100 µM |  |  | Stabilty [4]: Stable; Stabilty [5]: Stable; Stabilty [6]: Stable
3 | CCCCCCCCCCCCSSCCCCCCOP(=O)(O)CO[C@H](C)Cn1cnc2c(N)ncnc21 | 0.007 µM |  | 1.05 µM |  | > 7000 | > 47 | CC50 ([3]; uninfected PBMC): > 50 µM; CC50 [8]: > 50 µM
4 | CCCCCCCCCCCCCCCCSSc1ccccc1COP(=O)(O)CO[C@H](C)Cn1cnc2c(N)ncnc21 |  | 17.2 µM | 4.48 µM | 17.5 µM |  |  | 
5 | CCCCCCCCCCCCCCCCSSCCOP(=O)(O)CO[C@H](C)Cn1cnc2c(N)ncnc21 | 0.00065 µM |  | 0.02 µM | > 25 µM | 22000 |  | solubility [10]: Insoluble
6 | CC(C)OC(=O)OCOP(=O)(CO[C@H](C)Cn1cnc2c(N)ncnc21)OCOC(=O)OC(C)C [TENOFOVIR DISOPROXIL FUMARATE] | 0.0045 µM |  | 0.34 µM | 64.5 µM | 9500 | 190 | 
7 | C[C@H](Cn1cnc2c(N)ncnc21)OCP(=O)(O)OCCS |  | > 100 µM | 41.9 µM | > 100 µM |  |  | Stabilty [11]: Stable; Stabilty [12]: Stable; Stabilty [13]: Unstable; degraded at 8 min [14]: 100%
8 | CCCCCCCCCCCCCCCCSSCCCCOP(=O)(O)CO[C@H](C)Cn1cnc2c(N)ncnc21 | < 0.0005 µM | > 50 µM | 0.248 µM | > 50 µM | > 100000 |  | solubility [10]: Insoluble
9 | CCCCCCCCCCCCCCCCSSCc1ccccc1COP(=O)(O)CO[C@H](C)Cn1cnc2c(N)ncnc21 | < 0.0005 µM | 15.9 µM | 0.152 µM | 32.5 µM |  | 214 | 
